Results on two compounds are retold here after article PMC3270116 (Analytical Biochemistry, 2011).

Entries after “also recorded” stand apart in the source; their conditions may differ.

Assay [1] concerns the target T1, serine racemase (SR) in PC-12 cells (Rattus norvegicus, UniProt Q76EQ0).
T1 sequence (Q76EQ0 1-333): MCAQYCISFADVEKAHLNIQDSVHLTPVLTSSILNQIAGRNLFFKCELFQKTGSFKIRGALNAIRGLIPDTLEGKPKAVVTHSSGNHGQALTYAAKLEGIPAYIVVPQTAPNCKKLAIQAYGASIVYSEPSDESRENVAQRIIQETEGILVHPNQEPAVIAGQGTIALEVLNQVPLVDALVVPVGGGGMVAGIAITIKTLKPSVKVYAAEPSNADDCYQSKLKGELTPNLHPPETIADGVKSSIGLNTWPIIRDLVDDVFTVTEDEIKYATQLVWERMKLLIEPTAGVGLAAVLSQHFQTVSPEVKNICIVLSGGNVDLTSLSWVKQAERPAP
Put plainly: CE-LIF measurement of intra-cellular D-Ser production in PC-12 cells. The assay is classed as cell-based. Conditions: for intra-cellular D-Ser production: 36 h, PC-12, n = 3. In short, it runs like this:
(§1)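 PC-12 cells were kept in RPMI-1640 with 10% horse serum and 5% FBS, and 1321N1 cells in DMEM with 10% FBS. […] Pellets were spiked with D-Arg internal standard, ACN-extracted, dried and FITC-labelled. CE-LIF used 0.5 mM HP-β-CD in 80 mM borate, pH 9.3.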

Assay [2] addresses T2, serine racemase (SR) in C6 cells (Rattus norvegicus, UniProt Q76EQ0).
T2 sequence (Q76EQ0 1-333): T1 sequence (Q76EQ0 1-333)
Put plainly: CE-LIF measurement of intra-cellular D-Ser production in C6 cells. In kind it is cell-based. To be noted: for intra-cellular D-Ser production: 36 h, C6, n = 3. In short, it runs like this: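 C6 cells in DMEM with L-Gln, 10% FBS and 1% penicillin/streptomycin were grown at 37 °C in 5% CO2 to >70% confluence. They were then incubated for 36 h in medium with substrate amino acid (0–20 mM) or inhibitor amino acid (0–8 mM), in triplicate. ACN extracts with D-Arg internal standard were FITC-labelled, then run by CE-LIF in 0.5 mM HP-β-CD/80 mM borate, pH 9.3. D-Ser was quantified by area ratio to FITC-D-Arg.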

The target in assay [3] is T3, serine racemase (SR) in HepG2 cells (Homo sapiens, UniProt Q9GZT4).
T3 sequence (Q9GZT4 1-340): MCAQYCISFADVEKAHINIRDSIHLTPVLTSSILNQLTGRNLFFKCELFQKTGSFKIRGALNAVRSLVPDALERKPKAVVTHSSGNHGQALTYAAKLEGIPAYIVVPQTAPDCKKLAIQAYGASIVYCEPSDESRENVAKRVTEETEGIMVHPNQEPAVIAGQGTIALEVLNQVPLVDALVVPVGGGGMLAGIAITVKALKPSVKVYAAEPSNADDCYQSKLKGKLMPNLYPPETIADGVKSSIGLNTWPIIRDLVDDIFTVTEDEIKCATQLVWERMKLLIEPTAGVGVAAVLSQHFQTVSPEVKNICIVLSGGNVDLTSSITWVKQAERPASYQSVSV
Put plainly: CE-LIF measurement of intra-cellular D-Ser production in HepG2 cells. The assay is classed as cell-based. Conditions: for intra-cellular D-Ser production: 36 h, HepG2, n = 3. The gist of the method: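 Medium for HepG2 was EMEM with 1% L-Gln, 10% FBS, 1% sodium pyruvate and 1% penicillin/streptomycin. Cells at >70% confluence (37 °C, 5% CO2) were exposed for 36 h to medium with substrate amino acid (0–20 mM) or inhibitor amino acid (0–8 mM), in triplicate. Cell extracts in ACN with D-Arg internal standard were FITC-derivatized. CE-LIF used 0.5 mM HP-β-CD in 80 mM borate, pH 9.3, with D-Ser quantified against FITC-D-Arg.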

In assay [4] the target is T4, serine racemase (SR) in 1321N1 cells (Homo sapiens, UniProt Q9GZT4).
T4 sequence (Q9GZT4 1-340): T3 sequence (Q9GZT4 1-340)
Put plainly: CE-LIF measurement of intra-cellular D-Ser production in 1321N1 cells. In kind it is cell-based. Conditions: for intra-cellular D-Ser production: 36 h, 1321N1, n = 3. In short, it runs like this:
as §1

In assay [5] the test system is SR protein (monomer and dimer) in PC-12 cells. Put plainly: Western blot of SR protein expression in PC-12 cells. In kind it is cell-based, rat. To be noted: 36-h treatment; for expression of the SR dimer relative to control: normalized to β-actin, n=2. The gist of the method: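 Lysates were BCA-assayed, and 20 μg protein per lane was run on reducing 4–12% SDS-PAGE and moved to PVDF. Blots were blocked in 5% milk, probed with a […] SR antibody, then an HRP secondary, and detected by ECL. Bands were quantified by densitometry, normalised to β-actin, n=2.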

Assay [6] relates to SR purified from mouse brain. To be noted: read-out: Km for L-Ser; cited from earlier work.
In assay [7] the test system is purified recombinant human SR. Conditions: read-out: Km for L-Ser; cited from earlier work.
A further assay has as its system primary microglia. Conditions: LPS 100 ng/ml; cited from earlier work.

For `N[C@@H](CO)C(=O)O` [L-Ser, L-serine], the 50% effective concentration (EC50) was found to be 5.41 ± 0.76 mM in assay [1], 9.37 ± 0.17 mM in assay [2], 7.87 ± 2.09 mM in assay [3] and 9.16 ± 0.27 mM in assay [4]. In addition, the “intra-cellular D-Ser production” value in assay [1] (L-Ser 2 mM in media) is given as 16.48 ± 1.72; in assay [1] (L-Ser 4 mM in media), 21.97 ± 2.48; in assay [1] (L-Ser 6 mM in media), 29.51 ± 4.93; in assay [1] (L-Ser 8 mM in media) it was 31.46 ± 0.07; in assay [1] (L-Ser 10 mM in media) it was 36.49 ± 1.64; in assay [1] (L-Ser 15 mM in media), 38.01 ± 0.50. The “intra-cellular D-Ser production” value in assay [1] (L-Ser 20 mM in media) amounted to 39.13 ± 0.36; in assay [2] (L-Ser 2 mM in media), 2.91 ± 0.17; in assay [2] (L-Ser 4 mM in media), 3.05 ± 0.08; in assay [2] (L-Ser 6 mM in media) it was 3.60 ± 0.14; in assay [2] (L-Ser 8 mM in media), 7.17 ± 0.27; in assay [2] (L-Ser 10 mM in media) it was 10.63 ± 0.45. Besides, the “intra-cellular D-Ser production” value came out at 15.64 ± 0.10 in assay [2] (L-Ser 15 mM in media); 16.07 ± 0.16 in assay [2] (L-Ser 20 mM in media); 15.48 ± 0.26 in assay [3] (L-Ser 2 mM in media); 16.21 ± 0.21 in assay [3] (L-Ser 4 mM in media); 17.53 ± 1.70 in assay [3] (L-Ser 6 mM in media); 18.50 ± 1.48 in assay [3] (L-Ser 8 mM in media). Besides, the “intra-cellular D-Ser production” value in assay [3] (L-Ser 10 mM in media) was 20.10 ± 0.50; in assay [3] (L-Ser 15 mM in media) it was 21.81 ± 0.35; in assay [3] (L-Ser 20 mM in media), 26.28 ± 0.25; in assay [4] (L-Ser 2 mM in media), 8.13 ± 0.14; in assay [4] (L-Ser 4 mM in media), 9.26 ± 1.00; in assay [4] (L-Ser 6 mM in media), 9.46 ± 0.87. Besides, the “intra-cellular D-Ser production” value in assay [4] (L-Ser 8 mM in media) was determined as 9.54 ± 0.82; in assay [4] (L-Ser 10 mM in media), 19.57 ± 0.77; in assay [4] (L-Ser 15 mM in media), 21.94 ± 0.18; in assay [4] (L-Ser 20 mM in media), 22.31 ± 1.27. For the same compound, the “increase in intra-cellular D-Ser levels” value is on record as 533% in assay [2] (C6, L-Ser 2.0 to 20.0 mM added to incubation buffer) and 50% in assay [3] (HepG2, L-Ser 2.0 to 20.0 mM added to incubation buffer). Further, the “SR dimer or SR monomer expression relative to control” value in assay [5] (PC-12, L-Ser 10 mM) is given as “neither of these treatments produced a significant change; also recorded: without causing a significant change”. The Km is 18 mM in assay [6] and 4 mM in assay [7].
For lipopolysaccharide [LPS], the “increase in intra-cellular D-Ser concentration” value in assay [1] (PC-12, LPS 10 ng/ml in incubation media) was determined as 2.5 fold; in assay [1] (PC-12, LPS 100 ng/ml in incubation media), 3.5 fold. The “expression of the SR dimer relative to control” value in assay [5] (PC-12, LPS 10 ng/ml) came to 1.2 fold; in assay [5] (PC-12, LPS 100 ng/ml), 1.6 fold. For the same compound, the “D-Ser levels in the incubation media” value in the assay with primary microglia is “increased”. The “expression of the dimeric form of SR” value in the assay on primary microglia is listed as “increased”.
